Assay outcomes deposited in PubChem BioAssay by several laboratories.
Hits are enriched below; roughly 1.9% of the tested compounds scored in any of these assays.
NR1D1 modulator – Rev-erb alpha (human) modulation; hit rate 0.79% among 370,000; activity, % at 10 µM; Rev-erbα–FITC-DNA binding, fluorescence polarization, 90 min; AID 1259318; P20393;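 active = activity above about 14%, limit read from the data; passing the limit was not always enough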;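 also: 0% = DMSO wells with 35 nM protein and 100% = DMSO wells with 750 nM protein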
Target sequence (P20393 whole entry, looked up): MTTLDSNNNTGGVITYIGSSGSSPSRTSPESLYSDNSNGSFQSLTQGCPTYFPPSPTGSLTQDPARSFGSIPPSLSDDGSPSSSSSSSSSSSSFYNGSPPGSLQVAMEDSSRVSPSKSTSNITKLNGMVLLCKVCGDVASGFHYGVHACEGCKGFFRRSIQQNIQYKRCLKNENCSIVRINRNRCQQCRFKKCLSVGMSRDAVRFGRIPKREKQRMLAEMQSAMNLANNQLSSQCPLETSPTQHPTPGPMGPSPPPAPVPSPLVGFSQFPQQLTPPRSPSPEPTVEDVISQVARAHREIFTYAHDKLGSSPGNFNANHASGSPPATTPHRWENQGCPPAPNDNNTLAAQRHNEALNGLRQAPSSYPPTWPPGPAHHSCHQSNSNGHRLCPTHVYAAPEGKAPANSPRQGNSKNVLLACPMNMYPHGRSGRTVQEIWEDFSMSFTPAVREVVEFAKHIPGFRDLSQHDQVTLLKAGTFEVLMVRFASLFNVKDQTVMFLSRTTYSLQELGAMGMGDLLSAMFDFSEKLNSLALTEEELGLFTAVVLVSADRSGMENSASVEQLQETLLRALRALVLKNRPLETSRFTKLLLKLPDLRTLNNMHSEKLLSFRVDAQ
Rce1 inhib – blocks yeast Ras-converting enzyme | yeast membranes, quenched prenylated peptide cleavage fluorescence | calls only | hit rate 0.27% among 290,000 | AID 2563;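 active = fall in fluorescence gain of 50% or more versus controls, with final raw signal at or below 3038400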;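 also: plate controls were neutral control wells for no effect and wells lacking membranes for full effect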
UCH37 DUB inh – blocks the human deubiquitinase UCH37 | AID 588478 | Q9Y5K5 | purified proteasome/UCH37, Ub-AMC cleavage fluorescence | inhibition, % (concentration not given with the values) | hit rate 0.33% among 330,000;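 active = mean inhibition over replicate wells above about 20%, limit read from the data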;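 also: 0% = compound-free wells with enzyme and 100% = wells lacking proteasome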
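Signal – fluorescence, ex 355 nm, em 460 nm · System – Proteasome-bound UCH37 · Input – 0.15 nM proteasome as dispensed · Timing – 30 min preincubation with enzyme, 25 min cleavage at room temperature · Read-out basis – percent inhibition of cleavage signal versus uninhibited and no-proteasome wells · Medium – Tris-HCl pH 7.4 with ATP-MgCl2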
PG9 Ab binder – small molecules binding HIV-1 gp120 antibody PG9 | TR-FRET gp120-PG9 antibody binding | inhibition, % at 6.7 µM | hit rate 0.43% among 360,000; in the data active = inhibition above about 8.5%
CR mimetic SO – lowers age-related superoxide in aged yeast cells. superoxide response (% of plate mean), % at 10 µM. S. cerevisiae aged cells, superoxide DHE fluorescence; active compounds read low. hit rate 0.18% among 330,000;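 active = superoxide response under a set limit, about three screen SD below normal, cut at about 65% in these data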;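 also: yeast aged for seven days with compound at 30 °C before DHE staining; 100% = average MFI of all compound-treated wells on the plate with controls excluded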
beta cell repl – induces beta-cell replication in MIN6 cells. hit rate 0.29% among 330,000. AID 2380. proliferation, % at 10 µM. MIN6 cells proliferation, ATPlite luminescence, 48 h; cells starved in 0.2% serum; 100% = growth in 10% serum;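 active = compounds whose signal lies at least 3.5 SD above the mean of all wells on their plate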;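 also: 0% = DMSO-treated cells in low-serum medium and 100% = 10% serum control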
Rev-erbA confirm – confirmation of modulators of human Rev-erb alpha DNA binding. hit rate 61% among 3,000. activation, % at 25 µM. shares compounds with NR1D1 modulator. Rev-erb alpha FITC-DNA binding, fluorescence polarization, 90 min;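 active = activation at or above a set limit, or at least 3 SD above the negative control mean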;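 also: 0% = 35 nM protein with DMSO and 100% = 750 nM protein high control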
RORg counter – affects RORgamma DNA binding in a Rev-erb alpha counter-screen | hit rate 8% among 910 | IC50, µM | shares compounds with NR1D1 modulator | purified RORgamma protein-FITC-DNA binding, fluorescence polarization;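 active = Compounds whose fitted half-maximal concentration for disrupting protein-DNA binding is below 10 micromolar; the record names Rev-erb in its text, so the target is in doubt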
An asterisk follows results filed as active; i = inactive; x = no result given.

SMILES | NR1D1 modulator | Rce1 inhib | UCH37 DUB inh | PG9 Ab binder | CR mimetic SO | beta cell repl | Rev-erbA confirm | others
Cc1nnc(NC(=O)c2sc3ccccc3c2Cl)s1 | 4 | i | 4 | 4 | i | -7 | x
CC1(C)Cc2nc3sc4c(OCc5ccccc5)ncnc4c3cc2CO1 | 38* | i | 0 | -2 | 92 | -1 | 20*
COc1ccc(CC(=O)Nc2ccc(-c3cn4ccc(C)cc4n3)cc2)cc1 | 16* | i | -3 | 3 | 110 | -2 | 11
COc1ccc(CCNC(=O)CSc2ncc(C(=O)Nc3ccccc3)c(=O)n2C)cc1 | 12 | i | 5 | -1 | 107 | -1 | x
O=C(CCSc1nnc2scc(-c3ccccc3)n12)Nc1nc(-c2ccccc2)ns1 | 24* | i | 0 | 0 | 93 | -6 | 46* | RORg counter=>40
Cc1ccc(C(=O)Nc2ccc(C(F)(F)F)n(C)c2=O)cc1 | 28* | i | -17 | 3 | 111 | -4 | 3
C=CCc1c(C)c(C#N)c2nc3ccccc3n2c1N1CCCCC1 | 43* | i | -104 | -3 | 97 | -1 | 6
Cc1ccc(N=Cc2c(O)c3ccccc3oc2=O)c(C)c1 | 46* | i | -147 | 1 | 102 | -2 | 25*
O=C(COc1ccccc1F)NN=C1CCCc2ccccc21 | x | x | 3 | x | x | x | x
CCCCCCN1C=CC(=C/C=C(\C#N)C(=O)OCC)C=C1 | 58* | i | 21* | -14 | 100 | -3 | 30*
Cc1ccc(CNC(=O)c2nnn(CC(=O)Nc3cccc(C)c3C)c2N)cc1 | 27* | i | 2 | -1 | 123 | -3 | 22*
COc1ccccc1Oc1ccc2c(c1)C(=O)N(c1ccc(C)cc1)C2=O | 28* | i | -2 | 1 | 92 | -1 | 31*
Cc1ccc(S(=O)(=O)N2CC3(O)CN(C(=O)OC(C)C)N(C(=O)OC(C)C)CC3(OC(=O)NCC3CCCCC3)C2)cc1 (stereo not given) | 2 | x | x | 0 | x | x | x
O=C(Nc1ccccc1)c1ccc(N2CCN(c3ccccc3)CC2)c(S(=O)(=O)N2CCOCC2)c1 | 61* | x | -3 | -2 | 95 | -2 | 29*
COC(=O)c1c(NC(=O)c2ccccc2)sc(C(=O)c2ccccc2)c1C | 27* | i | -1 | 1 | 98 | -3 | 0
CC(=NNC(=O)c1ccc(NS(=O)(=O)c2cccs2)cc1)c1ccc(O)cc1O | x | x | -2 | x | x | x | x
COc1ccc(-n2nc(C(=O)NCC(=O)NCc3ccco3)c3ccccc3c2=O)cc1 | -2 | i | -2 | 0 | 102 | -3 | x
COCCNC(=O)C1CCC(CNS(=O)(=O)c2cccc3nsnc23)CC1 (stereo not given) | -7 | i | 1 | -1 | 86 | 4 | x
COCCOCCn1c(CCCO)nc2ccccc21 | 5 | i | 1 | 3 | 98 | -4 | x
O=c1c(=Cc2cccn2-c2ccccc2)sc2nc3ccccc3n12 | x | x | -13 | x | x | x | x
Cc1nn2c(N3CCOCC3)cc(C(C)(C)C)nc2c1-c1ccc(Cl)cc1 | 30* | i | i | 0 | x | -4 | -5
Cc1cccc(NC(=O)CON=Cc2ccc3c(c2)OCO3)c1 | x | x | 2 | x | x | x | x
COc1ccc2nc(NC(=O)c3cc(C)oc3C)sc2c1 | -1 | x | -7 | 0 | 100 | -4 | x
O=S1(=O)N=C(N(CCO)N=Cc2ccc(Br)cc2)c2ccccc21 | x | x | -127 | x | x | x | x
COc1ccc(C(=O)Nc2nc3cc4c(cc3s2)OCO4)c(OC)c1 | 19* | i | -344 | 6 | 102 | -4 | 11*
CN(C)c1ccc(/C=c2\sc3n(c2=O)CCCN=3)cc1 | 27* | i | x | -18 | 116 | -4 | 17
Cc1cccc(N2CCN(c3ccc4cc(S(=O)(=O)N5CCCCC5)ccc4n3)CC2)c1C | 101* | i | -349 | -1 | 159 | -2 | 50* | RORg counter=>40
CCSc1nnc(CCNS(=O)(=O)c2ccc(C(C)=O)cc2)n1C | 2 | i | 1 | 1 | 91 | -3 | x
COc1ccc(-c2cc3c(=O)n(CC(=O)Nc4ccc(C(C)=O)cc4)ncn3n2)cc1 | 34* | i | 3 | -2 | 90 | -5 | 41* | RORg counter=>40
